{
  "source": "ChEMBL document CHEMBL4017489",
  "about": "“Design, Synthesis, and Evaluation of New Selective NM23-H2 Binders as c-MYC Transcription Inhibitors via Disruption of the NM23-H2/G-Quadruplex Interaction” (J Med Chem, 2017)",
  "key": {"SiHa [1]": {"system": "SiHa", "test": "Down regulation of CDK6 expression in human SiHa cells at 0.5 to 2 uM after 24 to 48 hrs by Western blot analysis", "assay_type": "functional, cell-based", "how_it_was_run": "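SiHa cells (2.0 × 10^5) treated with compound at various concentrations for 24 or 48 h, then lysed at 4 °C. Protein measured by BCA; 30 μg run on 10% SDS-PAGE and transferred to nitrocellulose. Membranes blocked in 5% milk, probed with primary antibodies overnight at 4 °C, then HRP secondary for 2 h, and detected by chemiluminescence. Bands quantified by densitometry; at least three experiments.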"}, "SiHa [2]": {"system": "SiHa", "test": "Cell cycle arrest in human SiHa cells assessed as accumulation at S phase at 2 uM after 3 hrs by propidium iodide staining based flow cytometry (reference value: 13%)", "assay_type": "functional", "how_it_was_run": "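SiHa cells (2.0 × 10^5 per well) plated 24 h, then exposed to 2 μM compound or left untreated for 3, 6, 9, 12, 24, 36 or 48 h. Cells washed in PBS, fixed overnight in ice-cold 70% ethanol, treated with 20 μg/mL RNase A for 30 min at 37 °C, stained with PI, and read by flow cytometry at 488 nm. Phase percentages compared with untreated control; at least three experiments.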"}, "SiHa [3]": {"system": "SiHa", "test": "Induction of apoptosis in human SiHa cells assessed as increase in cleaved PARP level after 48 hrs by Western blot analysis", "assay_type": "functional, cell-based", "how_it_was_run": "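SiHa cells treated with 0, 0.5, 1.0 or 2.0 μM for 48 h and lysed for total protein. Caspase-3, cleaved caspase-3, PARP and cleaved PARP detected by Western blot (30 μg protein, 10% SDS-PAGE, HRP chemiluminescence). Bands quantified by densitometry; at least three experiments.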"}},
  "note": "The source made the active and inactive calls. The rule behind the calls is not given here.",
  "data": [
    {"smiles": "CN(C)CCCNc1cc2nc3n(c(=O)c2cc1F)CC/C3=C\\c1ccc(OCc2ccccc2)cc1O", "values": [
      {"measurement": "Activity", "setting": "SiHa [1]", "value": "Active"},
      {"measurement": "Activity", "setting": "SiHa [2]", "value": 11, "unit": "%"},
      {"measurement": "Activity", "setting": "SiHa [3]", "value": "Dose-dependent effect"}
    ]}
  ]
}
